Read-outs that look alike come from different tables or passages of the source.
Key:
[1] = CD α-helix content of VEK-30 peptides in absence of K2Pg; type: physicochemical; conditions: 222 nm, 30 μM peptide, 100 mM sodium phosphate, pH 7.4, room temperature
Outline: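 Recombinant peptides (His6-GB1 fusion expressed in E. coli BL21(DE3), thrombin-cleaved, GS N-terminal remnant; variants by site-directed mutagenesis; integrity checked by MALDI-TOF). Spectra recorded 200–250 nm in a 1 mm quartz cell without K2Pg. Concentration set by A280. Helix fraction derived from mean residue ellipticity at 222 nm as f_α = (−[θ]222 − 2340)/30,300.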

[2] = Sedimentation equilibrium analytical ultracentrifugation; type: physicochemical; conditions: sedimentation equilibrium (and NMR correlation time)
K2Pg [3] = molecular target: T1, K2Pg (Homo sapiens, UniProt P00747, C188G/E240D/L256Y); test: SPR binding of VEK-30 variants to immobilized K2Pg
T1 sequence (P00747 184-262 C188G/E240D/L256Y): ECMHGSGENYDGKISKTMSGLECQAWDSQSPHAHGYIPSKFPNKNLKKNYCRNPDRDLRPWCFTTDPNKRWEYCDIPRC
Outline: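 Recombinant peptide analytes (GB1-fusion, thrombin-cleaved, GS N-terminal remnant) were run at 25 °C. K2Pg at 100 μg/ml in 0.1 M NaOAc pH 4.0 was amine-coupled (NHS/EDC, ethanolamine block). A K2Pg-free reference cell was subtracted. KD = kd/ka.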

K2Pg [4] = molecular target: T1, K2Pg; conditions: variant kringle vs K2Pg parent; ref [5]; cited from earlier work
[5] = tested on: other isolated Pg kringle domains; conditions: cited from earlier work
[6] = molecular target: Human K2Pg(C4G/E56D/L72Y), isolated kringle 2 domain of human plasminogen (human); test: AUC
[7] = molecular target: Human K2Pg(C4G/E56D/L72Y), isolated kringle 2 domain of human plasminogen (human); test: SPR
[8] = molecular target: Human K2Pg(C4G/E56D/L72Y), isolated kringle 2 domain of human plasminogen (human)

| Substance | Kd [7] [nM] | koff [7] [s⁻¹] | kon [7] [M⁻¹ s⁻¹] | also measured |
| --- | --- | --- | --- | --- |
| H-GSVEKLTADAELQRLKNERHEEAELERLKSEY-OH [VEK-30] | – | – | – | Apo-helicity (% α-helix in absence of K2Pg) [1]: 34%; association state in solution [2]: monomeric form; koff (K2Pg [3]; pH 7.4, read-out: koff (dissociation rate constant)): 0.0293 s⁻¹; kon (K2Pg [3]; pH 7.4, read-out: kon (association rate constant)): 454000 M⁻¹ s⁻¹; affinity enhancement of K2Pg(C4G/E56D/L72Y) compared with K2Pg parent (K2Pg [4]): approximately 15 fold; specificity of binding to Pg for the kringle 2 domain ([5]; background statement in Introduction, no reference printed in that sentence): highly specific; affinity for the other isolated Pg kringle domains ([5]; ref [5],[33]): no measurable affinity |
| VEK-30, 30-amino acid residue internal peptide from the streptococcal M-like plasminogen binding protein PAM | 65 | 0.0293 | 454000 | stoichiometry N (VEK-30 per K2Pg) [6]: 1; stoichiometry N (VEK-30 per K2Pg) [7]: 1; Kd [8]: 40 nM |
| VEK-30[D7A/E9A] (peptide) | 371 | 0.0967 | 261000 | – |
| VEK-30[D7A] (peptide) | 446 | 0.0561 | 126000 | – |
| VEK-30[D7N/E9Q] (peptide) | 1710 | 0.086 | 50400 | – |
| VEK-30[D7N] (peptide) | 1940 | 0.0704 | 36200 | – |
